NALP3 yeast inh: NALP3 inflammasome inhibitors in reconstituted yeast, primary screen, luminescence, uHTS; Yeast reconstituted NLRP3/ASC/caspase-1, beta-gal luminescence, 24 h; inhibition, % at 10 µM; actives 0.39% (n = 330,000); AID 2825, 2010;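 active = inhibition of 50% or more; inactive = inhibition below 50%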;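 also: plate controls were induced DMSO wells for no effect and uninduced yeast grown without galactose for full effect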
ATG4B inhibitor: ATG4B protease inhibitors, primary screen, biochemical, fluorescence, uHTS; Cysteine protease ATG4B (Homo sapiens), Q9Y4P1; ATG4B cleavage of LC3-PLA2, NBD-HPC fluorescence, 1 h; inhibition, % at 8.33 µM; actives 0.51% (n = 340,000); in the data active = inhibition above about 40%
Target sequence (Q9Y4P1 whole entry, looked up): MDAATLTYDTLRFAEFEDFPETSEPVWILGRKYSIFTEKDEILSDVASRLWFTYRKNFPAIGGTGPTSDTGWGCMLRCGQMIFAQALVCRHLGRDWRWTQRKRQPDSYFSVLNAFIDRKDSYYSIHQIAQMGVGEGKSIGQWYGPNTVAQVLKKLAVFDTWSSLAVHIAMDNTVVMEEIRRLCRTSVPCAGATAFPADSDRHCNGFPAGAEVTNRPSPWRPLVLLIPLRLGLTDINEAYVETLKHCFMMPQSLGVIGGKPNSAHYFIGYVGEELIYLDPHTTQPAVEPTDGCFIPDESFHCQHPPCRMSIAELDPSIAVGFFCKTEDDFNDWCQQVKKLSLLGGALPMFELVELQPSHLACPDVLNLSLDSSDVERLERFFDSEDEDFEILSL
NALP1 inh: NALP1 inflammasome inhibitors in reconstituted yeast, colorimetric, S. cerevisiae, triplicate retest; S. cerevisiae NALP1/ASC/caspase-1 growth, X-gal OD620, 72 h; inhibition, % at 10 µM; actives 0.61% (n = 280,000); AID 2071, 2009; in the data active = inhibition mostly above about 24%, no sharp cut-off; inactive = mostly below about 32%
Calb FLC: C. albicans growth inhibition with fluconazole, primary screen, CaCi-2 strain, Alamar Blue fluorescence. C. albicans CaCi-2 + fluconazole, 48 h. growth inhibition, % (no concentration beside the values). actives 0.57% (n = 300,000);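 active = growth inhibition above about 58% in most replicates, limit read from the data, passing the limit was not always enough; inconclusive = exactly half the replicates above a set limit; inactive = most replicates below a set limit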;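 also: all wells also contain fluconazole at 8 µg/ml as a sub-toxic cotreatment; 0% = median of DMSO wells and 100% = median of geldanamycin control wells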
UCH37 inh: inhibitors of human UCH37 deubiquitinase, primary screen, biochemical, Ub-AMC cleavage, fluorescence. inhibition, % (test concentration not listed). purified proteasome/UCH37. actives 0.33% (n = 330,000). Ubiquitin carboxyl-terminal hydrolase isozyme L5 (Homo sapiens), Q9Y5K5;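 active = mean inhibition over replicate wells above about 20%, limit read from the data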;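 also: 0% = compound-free wells with enzyme and 100% = wells lacking proteasome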
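Material: Human UCH37 enzyme supplied as purified proteasome complex | Schedule: 30 min compound-proteasome preincubation then 25 min substrate reaction, room temperature | Detection: AMC fluorescence from Ub-AMC cleavage, excitation 355 nm, emission 460 nm | Benchmarks: Wells without proteasome as full block, compound-free enzyme plus substrate as uninhibited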
ALR H2O2 inh: inhibitors of human ALR sulfhydryl oxidase, primary screen, biochemical, H2O2 detection, HRP-luminol luminescence, single point; inhibition, % (no concentration beside the values); actives 3.8% (n = 290,000); purified ALR, DTT oxidation; FAD-linked sulfhydryl oxidase ALR (Homo sapiens), P55789;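 active = mean replicate inhibition above about 79%, with every replicate also reaching it, limit read from the data; inconclusive = only one of the two criteria met; inactive = mean below limit and not every replicate reaching it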
Target sequence (P55789 whole entry, looked up): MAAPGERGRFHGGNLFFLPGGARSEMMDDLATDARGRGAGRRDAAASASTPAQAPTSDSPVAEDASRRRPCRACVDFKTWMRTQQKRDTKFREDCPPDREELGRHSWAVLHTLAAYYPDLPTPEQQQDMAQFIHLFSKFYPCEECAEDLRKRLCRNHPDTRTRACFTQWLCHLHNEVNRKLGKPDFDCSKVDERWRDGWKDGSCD
Starred values were filed as active, the others as inactive; i = inactive; ? = inconclusive; . = not tested or not shown. Rows were chosen to be rich in hits. Some 4.8% of all compounds tested hit in one or more screens of this group.

SMILES | NALP3 yeast inh | ATG4B inhibitor | NALP1 inh | Calb FLC | UCH37 inh | ALR H2O2 inh
COC(=O)N[C@@H]1C[C@H]2[C@@H]3CC[C@H]4C[C@@H](OC)CC[C@]4(C)[C@H]3CC[C@]12C | 37 | 4 | . | . | 3 | 2
Cc1ccccc1NC(=O)CCC(=O)NN=Cc1cccnc1 | . | . | . | . | 1 | .
O=c1c2ccccc2nc(NN=Cc2c(O)ccc3ccccc23)n1O | . | . | . | . | -4 | .
O=C(O)c1cc([N+](=O)[O-])ccc1NCc1ccccn1 | 15 | -2 | . | . | 6 | -5
COc1ccc(OCCn2cc(/C(N)=N/O)c3ccccc32)cc1 | -4 | -27 | 8 | 20 | 2 | .
O=C(NN=Cc1cc2ccccc2nc1Cl)[C@H]1C[C@@H]1c1ccccc1 | . | . | . | . | -4 | .
O=C(NN=Cc1ccc(OCc2ccc(F)cc2)cc1)c1ccccc1 | . | . | . | . | 3 | .
COc1ccc(C2CC(c3ccccc3)=NN2c2ccc(S(N)(=O)=O)cc2)cc1OC (centres undefined) | 8 | -8 | 29 | -4 | i | -17
COc1ccc(CCN(C)CCCN2CC(c3ccccc3)CC2=O)cc1OC (centres undefined) | 16 | -11 | 22* | -17 | 2 | -3
Cc1nc2c(C#N)c(-c3ccc(Cl)cc3)ccn2n1 | 0 | -3 | 3 | 7 | -13 | 5
CCOC(=O)c1c(NC(=O)C(=O)NN=Cc2ccc(O)c(OC)c2)sc2c1CCCCC2 | . | . | . | . | -7 | .
COc1ccc(-c2nc(CS(=O)CC(=O)N3CCOCC3)c(C)o2)cc1OC (centres undefined) | 4 | 0 | -9 | 1 | -2 | 100*
Cc1cc2nc3ccc(N(C)C)cc3nc2cc1N | 14 | -4 | . | 2 | . | 92*
O=C(N/N=C/c1ccc(O)c2ncccc12)c1cccc(Br)c1 | -56 | -3 | 5 | 116* | . | 74
O=C(NN=Cc1cc(Br)c(Br)o1)c1cccnc1 | . | . | . | . | 14 | .
CN(C)c1ccc(CNS(=O)(=O)c2ccc3c(c2)NC(=O)CS3)cc1 | 20 | 13 | 1 | 16 | 2 | 99*
N/C(=N\OC(=O)Cc1ccc([N+](=O)[O-])cc1)c1cccc(Br)c1 | 5 | -1 | -1 | 5 | . | 99*
CC(=NNC(=O)c1c(C)nc2ccccn12)c1ccc(N2CCOCC2)cc1 | . | . | . | . | 2 | .
Cc1nnc(SCC(=O)c2ccc([N+](=O)[O-])cc2)s1 | 12 | -5 | 13 | -5 | 2 | -15
NS(=O)(=O)c1ccc(-c2ccc(C=NNc3ccc(C(=O)O)cc3)o2)cc1 | . | . | . | . | -7 | .
COC(=O)c1ccccc1NC(=O)c1ccc2c(c1)OCCO2 | 38 | -7 | 4 | -2 | -3 | 10
CCOC(=O)C1=C(O)/C(=C\c2cc(C)n(-c3ccccc3F)c2C)N=C1C | 15 | 0 | -3 | 15 | -2 | -6
Cc1nc(N=CN(C)C)sc1C(=O)Nc1ccccc1 | . | . | . | . | 13 | .
CC(=NNC(=O)c1csc(C)c1C)c1ccc(C)s1 | . | . | . | . | 2 | .
CCOC(=O)C1CCN(S(=O)(=O)c2cccc(-c3cn4ccccc4n3)c2)CC1 | 11 | 2 | 22 | -4 | -4 | 99*
SMILES | NALP3 yeast inh | ATG4B inhibitor | NALP1 inh | Calb FLC | UCH37 inh | ALR H2O2 inh
Cc1cccc(C(=O)NC(=S)Nc2ccc(S(=O)(=O)N(C)c3ccccc3)cc2)c1 | 27 | 7 | 15 | -9 | 3 | .
CCC(=O)N(Cc1ccco1)c1nc(-c2ccccc2)cs1 | 30 | -7 | 9 | 20 | 2 | -6
COc1ccc(/C=N/NC(=O)CCn2nc(C)cc2C)cc1O | 0 | -2 | 0 | -2 | . | 77*
CCN1C(=O)/C(=C\c2ccc(F)cc2)N=C1SCC(=O)NCc1ccco1 | 6 | -10 | 27 | 8 | 2 | 95*
CCCc1nnc(NC(=O)CC(C)c2ccccc2)s1 (centres undefined) | 31 | 12 | -6 | -3 | 5 | -5
CCN(CCCNC(=O)C1CCC(=O)N1Cc1ccc(C)cc1)c1cccc(C)c1 (centres undefined) | 2 | -6 | -11 | -1 | 1 | 99*
Cc1cc(SCNC(=O)c2ccccc2)ncn1 | 13 | -6 | 0 | -3 | 1 | 94*
S=C(c1ccc(N2CCCC2)cc1)N1CCCCC1 | -3 | 13 | 15 | . | 5 | 99*
COC1=C(N)C(=O)c2nc(-c3nc(C(=O)O)c(C)c(-c4ccc(OC)c(OC)c4O)c3N)ccc2C1=O | 12 | 69* | 46 | . | 82* | .
Cc1ccc(S(=O)(=O)n2nc(OC(=O)c3ccccc3C)cc2N)cc1 | 8 | 7 | 6 | 9 | 4 | .
Cc1ccc(S(=O)(=O)N=C(Sc2ccccc2C(=O)O)c2ccccc2)cc1 | . | . | . | . | 1 | .
Cc1cc(Nc2ccccc2)n(-c2ccc(C(=O)O)cc2)n1 | 27 | -3 | -1 | 3 | 4 | 99*
C=CCOC(=O)C1=C(C)NC(SCC(=O)NC(=O)OCC)=C(C#N)C1c1cccnc1 (centres undefined) | -1 | -10 | 13 | 99* | -46 | 2
COc1cccc(N2CCN(C(=O)c3ccc(CS(=O)c4ccccc4C)o3)CC2)c1 (centres undefined) | 9 | 1 | -1 | 16 | . | 91*
O=C(CN1CCSCC1)NN=Cc1ccc(F)cc1 | . | . | . | . | 1 | .
CN(C)c1ccc(C=NNC(=O)CCCO)cc1 | . | . | . | . | -306 | .
CC(=O)NCCc1c(C)n(Cc2ccccc2)c2ccccc12 | 16 | -14 | 20 | -12 | 4 | 99*
Oc1ccc(CCc2n[nH]c(=S)n2-c2ccc(F)cc2)cc1 | 24 | -4 | -7 | -2 | 0 | 81*
O=C(NN=C/C=C/c1ccccc1)c1ccncc1 | . | . | . | . | 3 | .
CC(C)(C)Nc1nc(Cl)nc(Nc2ccccc2)n1 | -12 | -3 | 0 | -4 | 5 | 98*
O=C(Cc1ccccc1)Nc1ccccc1N1CCCC1 | 4 | 13 | 19 | -21 | 3 | 53
COc1ccc2c(c1)c(C(=O)O)c(C)n2-c1ccccc1 | 15 | 0 | 6 | 1 | 1 | 0
O=C(Cc1ccccc1)NN=C/C=C/c1ccccc1[N+](=O)[O-] | . | . | . | . | 5 | .
Cc1cc(Nc2ccc(N(C)C)cc2)n2ncnc2n1 | 11 | 4 | -4 | -1 | 5 | 98*
Cc1ccc(-c2nc(CS(=O)CC(=O)NC3CCCC(C)C3C)c(C)o2)cc1 (centres undefined) | -2 | 3 | -14 | -1 | 2 | 99*
COc1ccccc1N1CCN(CCN(C(=O)c2ccc(F)cc2)c2ccccn2)CC1 | 7 | -4 | . | . | 5 | 94*
O=C(O)c1ccccc1NC(=S)NC(=O)c1sc2ccccc2c1Cl | 17 | 6 | -14 | 15 | -26 | -11
Cc1ccc(N2C(=O)CS(=O)C(c3ccccc3)C2=O)cc1C (centres undefined) | 11 | 8 | -12 | 7 | 1 | 98*

From PubChem BioAssay
